# Experimental data published in ChEMBL document CHEMBL2331170, “Synthesis and biological evaluation of novel pyranochalcone derivatives as a new class of microtubule stabilizing agents” (Eur J Med Chem, 2013).
# Activity calls are given as the source filed them. The calls are words filed in the database; no cut-off is given here.
# Columns and labels:
# [1] = Cytotoxicity against human SPC-A1 cells by MTT assay; format: functional, cell-based; settings: SPCA1
# A2780 = experiment: Cytotoxicity against taxol-resistant human A2780 cells by MTT assay; format: functional, cell-based
# SK-HEP1 = experiment: Cytotoxicity against human SKHEP1 cells by MTT assay; format: functional, cell-based
# PC-3 = experiment: Cytotoxicity against human PC3 cells by MTT assay; format: functional, cell-based
# Tubulin (Sus scrofa) [2] = target: T1, Tubulin (Sus scrofa) (UniProt P02554+P02550); experiment: Stabilization of purified pig brain tubulin polymerization at 5 uM measured every 30 seconds by spectrophotometry
# In short: (§1)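 It was pre-incubated 5 min with compound (5, 10, 20 μM), Taxol (5, 20 μM) or DMSO. GTP was added to 1 mM final to start assembly, followed as the rise in absorbance at 340 nm at 37 °C.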
# [3] = Cytotoxicity against human H460 cells by MTT assay; format: functional, cell-based; settings: NCI-H460
# HT-29 = experiment: Cytotoxicity against human HT-29 cells by MTT assay; format: functional, cell-based
# Tubulin (Sus scrofa) [4] = target: T1, Tubulin (Sus scrofa); experiment: Stabilization of purified pig brain tubulin polymerization at 20 uM measured every 30 seconds by spectrophotometry; in short: as §1
# MCF7 = experiment: Cytotoxicity against human MCF7 cells by MTT assay; format: functional, cell-based
# SK-OV-3 = experiment: Cytotoxicity against human SKOV3 cells by MTT assay; format: functional, cell-based
# [5] = Cytotoxicity against mouse C26 cells by MTT assay; format: functional, cell-based
# [6] = Cytotoxicity against human MCF7/ADR cells by MTT assay; format: functional, cell-based; settings: NCI/ADR-RES
# [7] = Cytotoxicity against human ES2 cells by MTT assay; format: functional, cell-based; settings: ES-2
# DU-145 = experiment: Cytotoxicity against human DU145 cells by MTT assay; format: functional, cell-based
# HCT-8 = experiment: Cytotoxicity against taxol-resistant human HCT8 cells by MTT assay; format: functional, cell-based
# HepG2 [8] = experiment: Antitumor activity against human HepG2 cells xenografted in Balb/C mouse assessed as tumor volume T/C ratio at 5 mg/kg administered every 4 days for 3 weeks measured on day 20 relative to control
# Bel-7402 = experiment: Cytotoxicity against human Bel7402 cells by MTT assay; format: functional, cell-based
# HepG2 [9] = experiment: Antitumor activity against human HepG2 cells xenografted in Balb/C mouse assessed as tumor growth inhibition rate at 5 mg/kg administered every 4 days for 3 weeks measured on day 20; format: functional; settings: read-out: TGI
# In short: (§2)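 HepG2 cells (5 × 10⁶/mouse) in HBSS implanted in the right flank of 5–6-week-old female Balb/C and athymic nude mice, six per group. Dosing began once tumors reached ~100 mm³: three weeks at 2.5, 5 or 10 mg/kg every two days, or Taxol 5 mg/kg every four days; controls got physiological saline. Tumor volume = π/6 × length × width². T/C (%) = treated/control tumor volume × 100. Inhibition = (1 − treated/control tumor weight) × 100.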
# HCT-15 = experiment: Cytotoxicity against human HCT15 cells by MTT assay; format: functional, cell-based
# NCI-H358 = experiment: Cytotoxicity against human NCI-H358 cells by MTT assay; format: functional, cell-based
# Tubulin (Sus scrofa) [10] = target: T1, Tubulin (Sus scrofa); experiment: Stabilization of purified pig brain tubulin polymerization at 10 uM measured every 30 seconds by spectrophotometry; in short: as §1
# Tubulin (Homo sapiens) [11] = target: T2, Tubulin (Homo sapiens) (UniProt P68371+Q9H4B7+P0DPH7+P68366+Q13509+Q71U36+P04350+Q3ZCM7+P07437+P68363+Q9BQE3+Q6PEY2+Q13885+Q9BVA1+Q9BUF5); experiment: Increase in polymerized tubulin level in human HepG2 cells at 0.1 to 0.5 uM after 24 hrs by Western blot analysis; format: cell-based
# In short: (§3)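 HepG2 cells were treated at 0.1 or 0.5 μM for 24 h and washed three times in PBS. They were lysed on ice for 30 min in 20 mM Tris-HCl pH 6.8, 1 mM MgCl₂, 2 mM EGTA, 1 mM PMSF, 1 mM orthovanadate, 0.5% NP-40 and protease inhibitor. Tubulin was immunoblotted with α-tubulin antibody and HRP secondary, with chemiluminescent detection.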
# Mus musculus [12] = experiment: Toxicity in human HepG2 cells xenografted Balb/C mouse assessed as behaviour changes at 2.5 to 10 mg/kg administered every 2 days for 3 weeks; format: organism-based; parameters: dose 2.5-10 mg/kg; settings: in vivo
# In short: (§4)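 Female Balb/C and nude mice (5–6 weeks) carried right-flank HepG2 xenografts (5 × 10⁶ cells). From ~100 mm³ tumor volume they were dosed at 2.5–10 mg/kg every two days for three weeks, six per group, with saline controls. Toxicity signs and mortality were checked daily. Body weight was measured every two days; feeding and behavior were observed.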
# [13] = Cytotoxicity against human A2780S cells by MTT assay; format: functional, cell-based; settings: A2780
# HepG2 [14] = experiment: Induction of microtubule polymerization in human HepG2 cells at 1 uM after 24 hrs by propidium iodide-FITC-based staining method
# HepG2 [15] = experiment: Cell cycle arrest in human HepG2 cells assessed as accumulation at G2/M phase at 0.2 uM after 24 hrs by flow cytometry (reference value: 17.07 %); format: functional
# HepG2 [16] = experiment: Cytotoxicity against human HepG2 cells by MTT assay; format: functional, cell-based
# In short: (§5)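 Log-phase cells were diluted to 40,000–50,000 cells/mL in medium with 10% FBS, 2 mM glutamine and antibiotics (37 °C, 5% CO₂). They were seeded in 96-well plates and treated with a range of doses. MTT was added for 4 h, the formazan was dissolved in DMSO, and absorbance was read at 590 nm.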
# HepG2 [17] = experiment: Antitumor activity against human HepG2 cells xenografted in Balb/C mouse assessed as tumor growth inhibition rate compound administered every 2 days for 3 weeks measured on day 20; format: functional, cell-based; in short: as §2
# K562 = experiment: Cytotoxicity against human K562 cells by MTT assay; format: functional, cell-based; in short: as §5
# Mus musculus [18] = experiment: Toxicity in human HepG2 cells xenografted Balb/C mouse assessed as weight loss at 2.5 to 10 mg/kg administered every 2 days for 3 weeks; format: organism-based; parameters: dose 2.5-10 mg/kg; settings: in vivo; in short: as §4
# Tubulin (Sus scrofa) [19] = target: T1, Tubulin (Sus scrofa); experiment: Induction of purified pig brain tubulin depolymerization at 5 to 20 uM measured every 30 seconds by spectrophotometry; in short: as §1
# Mus musculus [20] = experiment: Toxicity in human HepG2 cells xenografted Balb/C mouse assessed as feeding at 2.5 to 10 mg/kg administered every 2 days for 3 weeks; format: organism-based; parameters: dose 2.5-10 mg/kg; settings: in vivo; in short: as §4
# HepG2 [21] = experiment: Cell cycle arrest in human HepG2 cells assessed as accumulation at G2/M phase at after 24 hrs by flow cytometry; format: functional, cell-based
# Tubulin (Sus scrofa) [22] = target: T1, Tubulin (Sus scrofa); experiment: Stabilization of purified pig brain tubulin polymerization measured every 30 seconds by spectrophotometry; in short: as §1
# HepG2 [23] = experiment: Antitumor activity against human HepG2 cells xenografted in Balb/C mouse assessed as tumor volume T/C ratio at 10 mg/kg administered every 2 days for 3 weeks measured on day 20 relative to control
# HepG2 [24] = experiment: Antitumor activity against human HepG2 cells xenografted in Balb/C mouse assessed as tumor growth inhibition rate at 5 mg/kg administered every 2 days for 3 weeks measured on day 20; format: functional; settings: read-out: TGI; in short: as §2
# HepG2 [25] = experiment: Effect on microtubule network in human HepG2 cells assessed as multiple tubulin bundles without chromosomes aligned at the metaphase plate with more dispersion of the chromosomes at 1 uM after 24 hrs by propidium iodide-FITC-based staining method; format: cell-based
# In short: (§6)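 HepG2 cells were treated with 1.0 μM for 24 h. They were washed in PBS, fixed in cold 4% PFA for 10 min and blocked for 1 h in 5% goat serum/0.3% Triton/PBS. Staining used monoclonal anti-α-tubulin overnight at 4 °C, then Alexa Fluor 488 anti-mouse IgG for 30 min at room temperature, with propidium iodide for DNA. Cells were imaged by fluorescence or confocal microscopy.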
# [26] = Ratio of taxol IC50 to compound IC50 for mouse C26 cells by MTT assay; format: functional
# HepG2 [27] = experiment: Antitumor activity against human HepG2 cells xenografted in Balb/C mouse assessed as tumor growth inhibition rate at 10 mg/kg administered every 2 days for 3 weeks measured on day 20; format: functional; settings: read-out: TGI; in short: as §2
# HepG2 [28] = experiment: Antitumor activity against human HepG2 cells xenografted in Balb/C mouse assessed as tumor growth inhibition rate at 2.5 mg/kg administered every 2 days for 3 weeks measured on day 20; format: functional; settings: read-out: TGI; in short: as §2
# Tubulin (Homo sapiens) [29] = target: T2, Tubulin (Homo sapiens); experiment: Decrease in unassembled tubulin level in human HepG2 cells at 0.1 to 0.5 uM after 24 hrs by Western blot analysis; format: cell-based; in short: as §3
# HepG2 [30] = experiment: Antitumor activity against human HepG2 cells xenografted in Balb/C mouse assessed as tumor volume T/C ratio at 2.5 mg/kg administered every 2 days for 3 weeks measured on day 20 relative to control
# [31] = Cytotoxicity against human LO2 cells by MTT assay; format: cell-based; settings: L02; in short: as §5
# HepG2 [32] = experiment: Antitumor activity against human HepG2 cells xenografted in Balb/C mouse assessed as tumor volume T/C ratio at 5 mg/kg administered every 2 days for 3 weeks measured on day 20 relative to control
# HepG2 [33] = experiment: Effect on microtubule network in human HepG2 cells assessed as abnormal mitotic spindles at 1 uM after 24 hrs by propidium iodide-FITC-based staining method; format: cell-based; in short: as §6
# HepG2 [34] = experiment: Cell cycle arrest in human HepG2 cells assessed as accumulation at G2/M phase at 1 uM after 24 hrs by flow cytometry (reference value: 17.07 %); format: functional
# A-375 = experiment: Cytotoxicity against human A375 cells by MTT assay; format: functional, cell-based; in short: as §5
# T1 sequence (P02550 whole entry, looked up): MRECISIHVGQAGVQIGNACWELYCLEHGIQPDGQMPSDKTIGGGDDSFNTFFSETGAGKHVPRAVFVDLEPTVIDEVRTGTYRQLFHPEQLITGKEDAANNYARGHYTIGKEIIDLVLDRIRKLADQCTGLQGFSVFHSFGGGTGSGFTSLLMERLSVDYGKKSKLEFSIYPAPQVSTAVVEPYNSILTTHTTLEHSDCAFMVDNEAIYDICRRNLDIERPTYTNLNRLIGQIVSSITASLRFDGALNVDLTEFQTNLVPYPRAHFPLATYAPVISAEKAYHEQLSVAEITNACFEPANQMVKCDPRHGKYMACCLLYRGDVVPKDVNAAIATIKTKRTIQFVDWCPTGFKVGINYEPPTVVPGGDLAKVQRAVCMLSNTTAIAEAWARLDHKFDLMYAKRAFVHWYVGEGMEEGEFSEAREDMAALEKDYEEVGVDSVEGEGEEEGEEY
# T1 sequence (P02554 whole entry, looked up): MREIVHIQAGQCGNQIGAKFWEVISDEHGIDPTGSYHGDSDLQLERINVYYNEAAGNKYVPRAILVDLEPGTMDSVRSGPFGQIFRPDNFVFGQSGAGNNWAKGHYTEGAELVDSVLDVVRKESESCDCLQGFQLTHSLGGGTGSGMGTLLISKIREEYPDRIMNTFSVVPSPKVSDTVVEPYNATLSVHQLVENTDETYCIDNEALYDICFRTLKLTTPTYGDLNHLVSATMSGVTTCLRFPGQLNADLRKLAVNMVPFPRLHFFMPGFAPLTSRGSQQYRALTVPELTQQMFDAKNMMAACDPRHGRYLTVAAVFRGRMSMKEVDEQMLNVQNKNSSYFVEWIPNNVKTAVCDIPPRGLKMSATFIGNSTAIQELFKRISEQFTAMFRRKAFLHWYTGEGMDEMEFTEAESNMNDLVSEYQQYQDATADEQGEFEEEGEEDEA
smiles,measurement,setting,value
CC(=O)O[C@H]1C(=O)[C@@]2(C)[C@H]([C@H](OC(=O)c3ccccc3)[C@]3(O)C[C@H](OC(=O)[C@H](O)[C@@H](NC(=O)c4ccccc4)c4ccccc4)C(C)=C1C3(C)C)[C@]1(OC(C)=O)CO[C@@H]1C[C@@H]2O [PACLITAXEL],IC50,[1],5300 nM
same,IC50,A2780,8250 nM
same,IC50,SK-HEP1,240 nM
same,IC50,PC-3,140 nM
same,Activity,Tubulin (Sus scrofa) [2],6.3%
same,IC50,[3],24000 nM
same,IC50,HT-29,450 nM
same,Activity,Tubulin (Sus scrofa) [4],23.8%
same,IC50,MCF7,660 nM
same,IC50,SK-OV-3,100 nM
same,IC50,[5],1050 nM
same,IC50,[6],6900 nM
same,IC50,[7],100 nM
same,IC50,DU-145,30 nM
same,IC50,HCT-8,13300 nM
same,T/C at 5 mg/kg,HepG2 [8],32.4%
same,IC50,Bel-7402,> 2000 nM
same,inhibition in vivo at 5 mg/kg,HepG2 [9],59.1%
same,IC50,HCT-15,120 nM
same,IC50,NCI-H358,10 nM
CCC(=O)Oc1cc(/C=C/C(=O)c2ccc(OC)c3c2OC(C)(C)C=C3)ccc1OC,Activity,Tubulin (Sus scrofa) [10],16.3%
same,Activity,Tubulin (Homo sapiens) [11],Active
same,IC50,[1],22300 nM
same,IC50,A2780,1330 nM
same,Activity,Mus musculus [12],Non-toxic
same,IC50,SK-HEP1,320 nM
same,IC50,PC-3,90 nM
same,IC50,[13],220 nM
same,Activity,Tubulin (Sus scrofa) [2],10%
same,IC50,[3],4050 nM
same,Activity,HepG2 [14],Active
same,Activity,HepG2 [15],67.76%
same,IC50,HepG2 [16],90 nM
same,TGI,HepG2 [17],Dose-dependent effect
same,IC50,HT-29,200 nM
same,IC50,K562,160 nM
same,Activity,Mus musculus [18],Non-toxic
same,Activity,Tubulin (Sus scrofa) [4],32%
same,Activity,Tubulin (Sus scrofa) [19],inactive
same,Activity,Mus musculus [20],Non-toxic
same,IC50,MCF7,190 nM
same,IC50,SK-OV-3,350 nM
same,Activity,HepG2 [21],Dose-dependent effect
same,Activity,Tubulin (Sus scrofa) [22],Dose-dependent effect
same,T/C at 10 mg/kg,HepG2 [23],33.9%
same,IC50,[5],310 nM
same,inhibition in vivo at 5 mg/kg,HepG2 [24],57.6%
same,Activity,HepG2 [25],Active
same,IC50,[6],160 nM
same,Ratio IC50,[26],3
same,inhibition in vivo at 10 mg/kg,HepG2 [27],69.7%
same,inhibition in vivo at 2.5 mg/kg,HepG2 [28],54.3%
same,Activity,Tubulin (Homo sapiens) [29],Active
same,IC50,[7],100 nM
same,IC50,DU-145,190 nM
same,IC50,HCT-8,1690 nM
same,T/C at 2.5 mg/kg,HepG2 [30],34.9%
same,IC50,Bel-7402,400 nM
same,IC50,[31],> 10000 nM
same,T/C at 5 mg/kg,HepG2 [32],32.4%
same,Activity,HepG2 [33],Active
same,Activity,HepG2 [34],76.02%
same,IC50,HCT-15,100 nM
same,IC50,A-375,240 nM
same,IC50,NCI-H358,150 nM
